Data on seven compounds can be found in ChEMBL document CHEMBL3085755, “Synthesis of 3-spiromorpholinone androsterone derivatives as inhibitors of 17β-hydroxysteroid dehydrogenase type 3” (Bioorg Med Chem Lett, 2013).

Each structure is given as a SMILES string.

For assay [1], the target named is T1, 17-beta-hydroxysteroid dehydrogenase type 3 (Rattus norvegicus, UniProt O54939).
T1 sequence (O54939 whole entry): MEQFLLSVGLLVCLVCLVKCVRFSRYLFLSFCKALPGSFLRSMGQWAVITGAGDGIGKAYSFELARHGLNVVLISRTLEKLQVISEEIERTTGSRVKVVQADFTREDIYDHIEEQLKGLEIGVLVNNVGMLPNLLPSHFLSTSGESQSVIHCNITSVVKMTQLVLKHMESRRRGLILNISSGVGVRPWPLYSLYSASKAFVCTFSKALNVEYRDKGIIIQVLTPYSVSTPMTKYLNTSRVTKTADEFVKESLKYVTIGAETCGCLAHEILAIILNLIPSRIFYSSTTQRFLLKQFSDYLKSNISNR
The assay is described as follows: Inhibition of 17beta-HSD3 in rat testes microsomal fraction using [14C]-4-androstene-3,17-dione as substrate assessed as testosterone formation after 2 hrs by thin layer chromatography. The method, boiled down: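 Rat testis microsomal fraction as 17β-HSD3 source, converting [14C]-Δ4-dione (50 nM) to [14C]-testosterone. Activity is plotted against log inhibitor concentration. IC50 is fitted from the inhibition curves. Values are mean ± SD of triplicates.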

Assay [2] concerns the target T2, 17-beta-hydroxysteroid dehydrogenase type 3 (Rattus norvegicus) (UniProt O54939).
T2 sequence (whole entry): T1 sequence (O54939 whole entry)
The assay is described as follows: Inhibition of 17beta-HSD3 in rat testes microsomal fraction using [14C]-4-androstene-3,17-dione as substrate assessed as testosterone formation at 0.1 uM after 2 hrs by thin layer chromatography. Particulars: Testis. It counts as microsomes. The method, boiled down:
(§1)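 Rat testis microsomes supplying 17β-HSD3, converting [14C]-4-androstene-3,17-dione (50 nM) into testosterone. Inhibition of this transformation is measured at a fixed inhibitor concentration and expressed as mean ± SD of triplicate.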

The target of assay [3] is T2, 17-beta-hydroxysteroid dehydrogenase type 3 (Rattus norvegicus). Nature of the assay: Inhibition of 17beta-HSD3 in rat testes microsomal fraction using [14C]-4-androstene-3,17-dione as substrate assessed as testosterone formation at 1 uM after 2 hrs by thin layer chromatography. It is filed as microsomes. To be noted: Testis. The method, boiled down:
as §1

What is called IC50 is the concentration at which inhibition is half-maximal. As a reminder, the inhibition is the percentage by which the read-out fell short of the control. For the compound `CC1CN(S(=O)(=O)c2ccccc2C(F)(F)F)C(C)CN1C[C@@]1(O)CC[C@@]2(C)[C@@H](CC[C@@H]3[C@@H]2CC[C@]2(C)C(=O)CC[C@@H]32)C1` (stereo partly specified), the IC50 in assay [1] was found to be 14 nM. Besides, the inhibition in assay [2] came to 47.3%.
As for `C[C@]12CC[C@]3(CN[C@@H](Cc4ccccc4)C(=O)O3)C[C@@H]1CC[C@@H]1[C@@H]2CC[C@]2(C)C(=O)CC[C@@H]12`, the inhibition in assay [3] was found to be 92%; in assay [2], 48.8%. Moreover, in assay [1], the IC50 came out at 22 nM.
As to `O=C1OC2(CCCCC2)CN[C@H]1Cc1ccccc1`, the inhibition was 19.5% in assay [3] and 6.2% in assay [2].
As to `C[C@]12CC[C@@]3(C[C@@H]1CC[C@@H]1[C@@H]2CC[C@]2(C)C(=O)CC[C@@H]12)CN(Cc1ccccc1)[C@H](Cc1ccccc1)C(=O)O3`, the inhibition in assay [3] worked out at 87.3%; in assay [2] it was 25.6%.
For `C[C@]12CC[C@]3(CN[C@H](Cc4ccccc4)C(=O)O3)C[C@@H]1CC[C@@H]1[C@@H]2CC[C@]2(C)C(=O)CC[C@@H]12`, in that order: 63.2% and 18.5%.
On the same counts, the results for `O=C1OC2(CCCCC2)CN(Cc2ccccc2)[C@H]1Cc1ccccc1` are 24.3% and 24.2%.
`C[C@]12CC[C@@]3(C[C@@H]1CC[C@@H]1[C@@H]2CC[C@]2(C)C(=O)CC[C@@H]12)CN(Cc1ccccc1)[C@@H](Cc1ccccc1)C(=O)O3`: the inhibition was 90.4% in assay [3] and 58.2% in assay [2]. Besides, the IC50 in assay [1] was 58 nM.
